Measurements published in ChEMBL document CHEMBL1139437, “Design, synthesis, and preliminary pharmacological evaluation of 4-aminopiperidine derivatives as N-type calcium channel blockers active on pain and neuropathic pain” (J Med Chem, 2004).

Experiments:
[1] = species on record: Mus musculus; assay: Percentage analgesic efficacy when compared to morphine; assay type: functional; design: concentration or dose not given beside the values
Method in brief: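 Male Swiss albino mice, hot-plate test, paw-licking latency; pretest 12–18 s required, cutoff 45 s. Icv injection of 5 μL under brief anaesthesia, in saline or H2O/DMSO 2:1, at maximal soluble dose. Latency read before and every 15 min after dosing. Efficacy = (peak latency − pretest) as % of the same value for morphine 10 μg/mouse icv; non-significant effects scored 0.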

[2] = test system: Mus musculus; assay: Analgesic activity was evaluated in mouse hotplate test; expressed as licking latency after 15 min of treatment at a dose of 50 ug intracerebroventricularly; assay type: functional
Method in brief: (§1)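 Male Swiss albino mice (23-30 g); icv injection of 5 μL (saline or H2O/DMSO 2:1) under brief anaesthesia. Paw-licking latency (s) on hot plate read before injection and every 15 min up to 60 min. Mice with pretest latency below 12 or over 18 s excluded; cutoff 45 s. Statistics against saline- or vehicle-treated controls.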

[3] = test system: Mus musculus; assay: Analgesic activity was evaluated in mouse hotplate test; expressed as licking latency after 30 min of treatment at a dose of 50 ug intracerebroventricularly; assay type: functional; method in brief: as §1
[4] = test system: Mus musculus; assay: Analgesic activity was evaluated in mouse hotplate test; expressed as licking latency after 45 min of treatment at a dose of 50 ug intracerebroventricularly; assay type: functional; method in brief: as §1
[5] = test system: Rattus norvegicus; assay: Antihyperalgesic activity was evaluated in rat (dx) paw pressure test after 30 min at a dose of 50 ug intracerebroventricularly
[6] = test system: Rattus norvegicus; assay: Antihyperalgesic activity was evaluated in rat (dx) paw pressure test after 45 min at a dose of 50 ug intracerebroventricularly
[7] = test system: Rattus norvegicus; assay: Antihyperalgesic activity was evaluated in rat (dx) paw pressure test after 60 min at a dose of 50 ug intracerebroventricularly
[8] = test system: Rattus norvegicus; assay: Antihyperalgesic activity was evaluated in rat (sn) paw pressure test after 30 min at a dose of 50 ug intracerebroventricularly
[9] = test system: Rattus norvegicus; assay: Antihyperalgesic activity was evaluated in rat (sn) paw pressure test after 45 min at a dose of 50 ug intracerebroventricularly
[10] = test system: Rattus norvegicus; assay: Antihyperalgesic activity was evaluated in rat (sn) paw pressure test after 60 min at a dose of 50 ug intracerebroventricularly
[11] = molecular target: Voltage-dependent N-type calcium channel subunit alpha-1B (Rattus norvegicus) (UniProt Q02294); assay: In vitro antagonism of N-type calcium channels expressed in PC12 cells was determined as the increase in intracellular calcium influx
Sequence of Voltage-dependent N-type calcium channel subunit alpha-1B (Rattus norvegicus) (Q02294 whole entry, looked up): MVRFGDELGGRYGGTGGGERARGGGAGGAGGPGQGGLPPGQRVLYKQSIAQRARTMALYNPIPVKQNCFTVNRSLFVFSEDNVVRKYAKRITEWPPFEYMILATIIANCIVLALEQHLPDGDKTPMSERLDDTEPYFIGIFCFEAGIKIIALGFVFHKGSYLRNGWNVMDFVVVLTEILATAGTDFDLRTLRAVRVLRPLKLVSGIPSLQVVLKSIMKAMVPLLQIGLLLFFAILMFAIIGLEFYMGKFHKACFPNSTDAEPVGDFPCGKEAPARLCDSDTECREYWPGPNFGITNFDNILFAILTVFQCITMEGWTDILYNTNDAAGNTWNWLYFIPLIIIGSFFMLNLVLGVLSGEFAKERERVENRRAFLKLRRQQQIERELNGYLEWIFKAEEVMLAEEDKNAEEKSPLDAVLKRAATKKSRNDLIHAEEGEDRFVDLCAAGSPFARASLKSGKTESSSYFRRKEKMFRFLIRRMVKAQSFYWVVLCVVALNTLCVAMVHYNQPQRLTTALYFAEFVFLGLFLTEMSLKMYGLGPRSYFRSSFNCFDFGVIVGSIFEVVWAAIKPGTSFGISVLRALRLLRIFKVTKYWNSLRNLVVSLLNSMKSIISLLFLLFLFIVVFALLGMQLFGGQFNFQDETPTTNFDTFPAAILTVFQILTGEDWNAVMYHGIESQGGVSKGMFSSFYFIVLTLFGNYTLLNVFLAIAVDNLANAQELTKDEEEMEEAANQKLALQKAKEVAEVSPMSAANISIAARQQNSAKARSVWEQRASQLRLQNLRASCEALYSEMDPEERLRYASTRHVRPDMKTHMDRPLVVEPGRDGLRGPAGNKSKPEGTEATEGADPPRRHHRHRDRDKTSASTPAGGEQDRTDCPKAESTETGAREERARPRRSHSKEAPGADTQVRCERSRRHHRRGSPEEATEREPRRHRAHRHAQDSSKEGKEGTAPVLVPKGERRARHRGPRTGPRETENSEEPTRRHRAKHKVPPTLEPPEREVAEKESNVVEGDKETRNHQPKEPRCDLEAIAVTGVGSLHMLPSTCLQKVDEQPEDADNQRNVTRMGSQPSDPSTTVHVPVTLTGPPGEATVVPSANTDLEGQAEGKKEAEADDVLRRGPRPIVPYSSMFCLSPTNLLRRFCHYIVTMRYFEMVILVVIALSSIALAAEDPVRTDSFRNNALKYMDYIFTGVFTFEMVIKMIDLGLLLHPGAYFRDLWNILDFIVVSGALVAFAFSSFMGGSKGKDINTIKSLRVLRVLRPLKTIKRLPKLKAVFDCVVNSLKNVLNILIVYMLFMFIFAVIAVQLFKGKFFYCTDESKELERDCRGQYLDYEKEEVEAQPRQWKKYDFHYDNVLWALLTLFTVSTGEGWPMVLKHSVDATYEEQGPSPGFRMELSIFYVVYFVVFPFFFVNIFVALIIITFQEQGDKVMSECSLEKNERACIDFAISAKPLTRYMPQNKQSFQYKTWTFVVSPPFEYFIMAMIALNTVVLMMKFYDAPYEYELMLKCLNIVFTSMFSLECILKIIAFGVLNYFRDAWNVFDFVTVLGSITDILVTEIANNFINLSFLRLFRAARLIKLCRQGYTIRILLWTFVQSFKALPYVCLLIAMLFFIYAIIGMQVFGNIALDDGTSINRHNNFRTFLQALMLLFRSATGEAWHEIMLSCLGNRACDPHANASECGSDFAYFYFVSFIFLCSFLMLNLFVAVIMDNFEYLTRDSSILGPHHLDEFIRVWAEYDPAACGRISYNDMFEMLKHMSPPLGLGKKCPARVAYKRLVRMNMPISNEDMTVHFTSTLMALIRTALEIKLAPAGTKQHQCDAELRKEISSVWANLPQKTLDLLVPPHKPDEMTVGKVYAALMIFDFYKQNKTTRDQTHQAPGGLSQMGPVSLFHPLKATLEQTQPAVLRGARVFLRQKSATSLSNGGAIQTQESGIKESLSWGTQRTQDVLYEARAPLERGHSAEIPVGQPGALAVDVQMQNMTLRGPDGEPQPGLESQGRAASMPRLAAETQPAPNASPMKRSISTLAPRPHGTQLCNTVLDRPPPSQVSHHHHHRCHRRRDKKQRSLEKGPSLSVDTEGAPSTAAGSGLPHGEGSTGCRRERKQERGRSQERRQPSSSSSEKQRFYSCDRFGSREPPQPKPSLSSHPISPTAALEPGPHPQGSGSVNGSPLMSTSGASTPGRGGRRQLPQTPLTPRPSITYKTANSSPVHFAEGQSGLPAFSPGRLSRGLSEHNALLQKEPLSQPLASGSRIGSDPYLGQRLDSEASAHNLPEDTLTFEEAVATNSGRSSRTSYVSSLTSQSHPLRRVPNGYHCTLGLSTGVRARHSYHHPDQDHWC

[12] = molecular target: Voltage-dependent N-type calcium channel subunit alpha-1B (Rattus norvegicus) (UniProt Q02294); assay: In vitro antagonism of N-type calcium channels expressed in PC12 cells was determined as the increase in intracellular calcium influx in the presence of 10 uM nifedipine
[13] = test system: Mus musculus; assay: Analgesic activity was evaluated in mouse hotplate test; expressed as licking latency after 30 min of treatment at a dose of 10 ug intracerebroventricularly; assay type: functional; method in brief: as §1
[14] = test system: Mus musculus; assay: Analgesic activity was evaluated in mouse hotplate test; expressed as licking latency after 45 min of treatment at a dose of 10 ug intracerebroventricularly; assay type: functional; method in brief: as §1
[15] = test system: Mus musculus; assay: Analgesic activity was evaluated in mouse hotplate test; expressed as licking latency after 15 min of treatment at a dose of 10 ug intracerebroventricularly; assay type: functional; method in brief: as §1
[16] = test system: Mus musculus; assay: Analgesic activity was evaluated in mouse hotplate test; expressed as licking latency after 30 min of treatment at a dose of 25 ug intracerebroventricularly; assay type: functional; method in brief: as §1
[17] = test system: Mus musculus; assay: Analgesic activity was evaluated in mouse hotplate test; expressed as licking latency after 15 min of treatment at a dose of 25 ug intracerebroventricularly; assay type: functional; method in brief: as §1
[18] = test system: Mus musculus; assay: Analgesic activity was evaluated in mouse hotplate test; expressed as licking latency after 45 min of treatment at a dose of 25 ug intracerebroventricularly; assay type: functional; method in brief: as §1
[19] = test system: Mus musculus; assay: Analgesic activity was evaluated in mouse hotplate test; expressed as licking latency after 15 min of treatment at a dose of 30 ug intracerebroventricularly; assay type: functional; method in brief: as §1
[20] = test system: Mus musculus; assay: Analgesic activity was evaluated in mouse hotplate test; expressed as licking latency after 30 min of treatment at a dose of 30 ug intracerebroventricularly; assay type: functional; method in brief: as §1
[21] = test system: Mus musculus; assay: Analgesic activity was evaluated in mouse hotplate test; expressed as licking latency after 45 min of treatment at a dose of 30 ug intracerebroventricularly; assay type: functional; method in brief: as §1
[22] = test system: Rattus norvegicus; assay: Antihyperalgesic activity was evaluated in rat (sn) paw pressure test after 30 min at a dose of 30 ug intracerebroventricularly
[23] = test system: Rattus norvegicus; assay: Antihyperalgesic activity was evaluated in rat (dx) paw pressure test after 30 min at a dose of 30 ug intracerebroventricularly
[24] = test system: Rattus norvegicus; assay: Antihyperalgesic activity was evaluated in rat (dx) paw pressure test after 45 min at a dose of 30 ug intracerebroventricularly
[25] = test system: Rattus norvegicus; assay: Antihyperalgesic activity was evaluated in rat (dx) paw pressure test after 60 min at a dose of 30 ug intracerebroventricularly
[26] = test system: Rattus norvegicus; assay: Antihyperalgesic activity was evaluated in rat (sn) paw pressure test after 45 min at a dose of 30 ug intracerebroventricularly
[27] = test system: Rattus norvegicus; assay: Antihyperalgesic activity was evaluated in rat (sn) paw pressure test after 60 min at a dose of 30 ug intracerebroventricularly
[28] = test system: Mus musculus; assay: Analgesic activity was evaluated in mouse hotplate test; expressed as licking latency after 15 min of treatment at a dose of 40 ug intracerebroventricularly; assay type: functional; method in brief: as §1
[29] = test system: Mus musculus; assay: Analgesic activity was evaluated in mouse hotplate test; expressed as licking latency after 30 min of treatment at a dose of 40 ug intracerebroventricularly; assay type: functional; method in brief: as §1
[30] = test system: Mus musculus; assay: Analgesic activity was evaluated in mouse hotplate test; expressed as licking latency after 45 min of treatment at a dose of 40 ug intracerebroventricularly; assay type: functional; method in brief: as §1

SMILES: COc1ccc(C(C#N)(CCCN2CCC(NCCOc3ccccc3)CC2)C(C)C)cc1OC.O=C(O)C(=O)O (configuration not stated)
- Efficacy [1]: 61%
- Latency [2]: 22.3 s
- Latency [3]: 20.8 s
- Latency [4]: 18.9 s
- Activity [5]: 61.7 g
- Activity [6]: 58.3 g
- Activity [7]: 54.8 g
- Activity [8]: 59.5 g
- Activity [9]: 64.7 g
- Activity [10]: 60.6 g
- IC50 [11]: 700 nM
- IC50 [12]: 400 nM

SMILES: COc1ccc(CCNC2CCN(CCCC(C#N)(c3ccc(OC)c(OC)c3)C(C)C)CC2)cc1OC.O=C(O)C(=O)O (configuration not stated)
- Latency [13]: 18.3 s
- Efficacy [1]: 0%
- Latency [14]: 17.6 s
- Latency [15]: 17.2 s

SMILES: CCCCN1CCC(NCCCC(C#N)(c2ccc(OC)c(OC)c2)C(C)C)CC1.Cl (configuration not stated)
- Latency [16]: 21.6 s
- Efficacy [1]: 47%
- Latency [17]: 20.5 s
- Latency [18]: 19 s

SMILES: CCCCNC1CCN(CCCC(C#N)(c2ccc(OC)c(OC)c2)C(C)C)CC1.Cl (configuration not stated)
- Latency [19]: 23.1 s
- Latency [20]: 21.3 s
- Efficacy [1]: 59%
- Latency [21]: 18.7 s
- Activity [22]: 59.1 g
- Activity [23]: 47.3 g
- Activity [24]: 43.5 g
- Activity [25]: 38.6 g
- Activity [26]: 57.3 g
- Activity [27]: 59.2 g

SMILES: CC(C)CC(N)C(=O)NC1CCN(C(=O)CCC(c2ccc(F)cc2)c2ccc(F)cc2)CC1.Cl (configuration not stated)
- Latency [28]: 23.2 s
- Latency [29]: 22.6 s
- Efficacy [1]: 71%
- Latency [30]: 16.6 s
- Activity [5]: 62.5 g
- Activity [6]: 60.3 g
- Activity [7]: 55.8 g
- Activity [8]: 55.9 g
- Activity [9]: 61.3 g
- Activity [10]: 63.2 g

SMILES: COc1ccc(CCNC2CCN(CCCC(C#N)(c3ccccc3)C(C)C)CC2)cc1OC.O=C(O)C(=O)O (configuration not stated)
- Latency [13]: 18.1 s
- Efficacy [1]: 0%
- Latency [14]: 17.5 s
- Latency [15]: 16.6 s

SMILES: COc1ccc(CCNC2CCN(Cc3ccccc3)CC2)cc1OC.Cl
- Efficacy [1]: 0%
- Latency [2]: 15.5 s
- Latency [3]: 16.7 s
- Latency [4]: 15.3 s

SMILES: CCCCNC1CCN(C(=O)CCC(C#N)(c2ccc(OC)c(OC)c2)C(C)C)CC1.Cl (configuration not stated)
- Latency [19]: 18.7 s
- Latency [20]: 17.4 s
- Efficacy [1]: 0%
- Latency [21]: 17 s
- Activity [22]: 65 g
- Activity [23]: 28.4 g
- Activity [24]: 26.7 g
- Activity [25]: 32 g
- Activity [26]: 56.9 g
- Activity [27]: 59.3 g

SMILES: COc1ccc(CCNC2CCN(C(=O)CCC(C#N)(c3ccc(OC)c(OC)c3)C(C)C)CC2)cc1OC.O=C(O)C(=O)O (configuration not stated)
- Latency [13]: 18.8 s
- Efficacy [1]: 0%
- Latency [14]: 17.3 s
- Latency [15]: 16.5 s
